Assay [1] concerns Cryptococcus neoformans. The experiment in a line: Minimum inhibitory concentration (MIC) that inhibits all visible growth of the Cryptococcus neoformans (fungus) at 64 ug/mL; NI is no inhibition. The format is functional, organism-based. In short, it runs like this:
(§1)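 Broth microdilution following NCCLS reference methods (M7-A4 for aerobic bacteria, the yeast broth dilution standard for fungi). MIC is the lowest compound concentration giving optically clear wells, with no visible growth of the test organism.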

For assay [2], the system named is SF-268. The experiment in a line: In vitro growth inhibition of central nervous system SF-268 cell line. The settings on record: Homo sapiens. The format is functional.
For assay [3], the system named is Neisseria gonorrhoeae. Kind of assay: The minimum inhibitory concentration (MIC) that inhibits all visible growth of the Neisseria gonorrhoeae (bacteria); value may ranges from (32 - 64). The format is functional. In outline:
as §1

Assay [4] has as its system Enterococcus faecalis. The experiment in a line: The minimum inhibitory concentration (MIC) that inhibits all visible growth of the Enterococcus faecalis (bacteria) at 64 ug/mL; NI is no inhibition. The class given is functional, organism-based. In short, it runs like this:
as §1

Assay [5] deals with Staphylococcus aureus. Kind of assay: The minimum inhibitory concentration (MIC) that inhibits all visible growth of the Staphylococcus aureus (bacteria) at 64 ug/mL; NI is no inhibition. The format is functional, organism-based. In short, it runs like this:
as §1

Assay [6] relates to Streptococcus pneumoniae. The experiment in a line: The minimum inhibitory concentration (MIC) that inhibits all visible growth of the Streptococcus pneumoniae (bacteria). The class given is functional. In outline:
as §1

The test system of assay [7] is P388. Kind of assay: In vitro inhibition of P388 (murine leukemia) cell proliferation. The class given is functional. The settings on record: Mus musculus, read-out: ED50 (the source's name).
The subject of assay [8] is BXPC-3. The experiment in a line: In vitro growth inhibition of BXPC-3 (human pancreatic adenocarcinoma) cell line. The class given is functional.
The test system of assay [9] is DU-145. The experiment in a line: In vitro growth inhibition of DU-145 (human prostate carcinoma) cell line. The class given is functional.
For assay [10], the system named is Stenotrophomonas maltophilia. Kind of assay: The minimum inhibitory concentration (MIC) that inhibits all visible growth of the Stenotrophomonas maltophilia (bacteria) at 64 ug/mL; NI is no inhibition. The format is functional, organism-based. In outline: as §1
The test system of assay [11] is Candida albicans. The experiment in a line: The minimum inhibitory concentration (MIC) that inhibits all visible growth of the Candida albicans (fungus) at 64 ug/mL; NI is no inhibition. The class given is functional, organism-based. In outline:
as §1

Assay [12] relates to Enterobacter cloacae. Kind of assay: The minimum inhibitory concentration (MIC) that inhibits all visible growth of the Enterobacter cloacae (bacteria) at 64 ug/mL; NI is no inhibition. The class given is functional, organism-based. In outline:
as §1

Assay [13] can be described thus: In vitro growth inhibition of NCI-H460 (human non-small cell lung carcinoma) cell line. The format is functional.
The subject of assay [14] is MCF7. Kind of assay: Cell growth inhibition of breast MCF-7 cells, expressed as 50% reduction in the net protein increase. The class given is functional. The following applies: Homo sapiens.
Assay [15] has as its system Escherichia coli. The experiment in a line: The minimum inhibitory concentration (MIC) that inhibits all visible growth of the Escherichia coli (bacteria) at 64 ug/mL; NI is no inhibition. The class given is functional, organism-based. In outline:
as §1

For assay [16], the system named is Micrococcus luteus. Kind of assay: the minimum inhibitory concentration (MIC) that inhibits all visible growth of the Micrococcus luteus (bacteria) at 64 ug/mL; NI is no inhibition. The class given is functional, organism-based. In outline: as §1
In assay [17] the test system is KM-20L2. Kind of assay: In vitro growth inhibition of KM20L2 cell line. The format is functional. The settings on record: Homo sapiens.
For assay [18], the system named is Enterococcus faecalis. Kind of assay: the minimum inhibitory concentration (MIC) that inhibits all visible growth of the Enterococcus faecalis (bacteria) at 64 ug/mL; NI is no inhibition. The class given is functional, organism-based. In short, it runs like this: as §1
Assay [19] concerns Streptococcus pneumoniae. Kind of assay: The minimum inhibitory concentration (MIC) that inhibits all visible growth of the Streptococcus pneumoniae (bacteria); MIC may range from (32 - 64). The class given is functional. In short, it runs like this: as §1
Assay [20] relates to Neisseria gonorrhoeae. The experiment in a line: The minimum inhibitory concentration (MIC) that inhibits all visible growth of the Neisseria gonorrhoeae (bacteria); value may range from (16 -32). The class given is functional. In short, it runs like this: as §1
The subject of assay [21] is Cryptococcus neoformans. Kind of assay: Minimum inhibitory concentration (MIC) that inhibits all visible growth of the Cryptococcus neoformans (fungus). The format is functional. In short, it runs like this: as §1
The subject of assay [22] is Neisseria gonorrhoeae. The experiment in a line: The minimum inhibitory concentration (MIC) that inhibits all visible growth of the Neisseria gonorrhoeae (bacteria). The format is functional. In short, it runs like this: as §1
The target of assay [23] is Tubulin (Bos taurus, UniProt Q6B856+Q862L2+Q862F3). The experiment in a line: Inhibition of tubulin polymerization reported as IC50. The class given is functional.
The subject of assay [24] is Candida albicans. The experiment in a line: The minimum inhibitory concentration (MIC) that inhibits all visible growth of the Candida albicans (fungus). The class given is functional. In short, it runs like this:
as §1

For assay [25], the system named is Micrococcus luteus. Kind of assay: the minimum inhibitory concentration (MIC) that inhibits all visible growth of the Micrococcus luteus (bacteria). The format is functional. In short, it runs like this:
as §1

The test system of assay [26] is Cryptococcus neoformans. The experiment in a line: Minimum inhibitory concentration (MIC) that inhibits all visible growth of the Cryptococcus neoformans (fungus). The class given is functional. In outline:
as §1

Assay [27] relates to Staphylococcus aureus. The experiment in a line: The minimum inhibitory concentration (MIC) that inhibits all visible growth of the Staphylococcus aureus (bacteria). The class given is functional. In outline:
as §1

Assay [28] deals with Enterococcus faecalis. The experiment in a line: the minimum inhibitory concentration (MIC) that inhibits all visible growth of the Enterococcus faecalis (bacteria). The format is functional. In outline: as §1
The subject of assay [29] is SF-268 (Homo sapiens). The experiment in a line: The concentration causing 50% reduction in the net protein increase (cell growth inhibition, GI50) against central nervous system (CNS) SF-268 cells.

Each structure is given as a SMILES string. Converted amounts (≈) assume the structure as drawn. The source made the active and inactive calls. No cut-off for these calls is given here.

With `COc1cc(OC)cc(C(=O)c2ccc(O)cc2)c1`, the MIC entry in assay [1], in assay [4], in [5], in assay [10], in [11] and in assay [12] was “inactive” each time. For the same molecule, the MIC result in [15], in assay [16] and in assay [18] was “inactive” in each case. In addition, the GI50 was determined as 3.8 µg/mL (≈ 14.7 µM) in [2]; 4 µg/mL (≈ 15.5 µM) in assay [8]; 4.1 µg/mL (≈ 15.9 µM) in assay [9]; 3 µg/mL (≈ 11.6 µM) in assay [13]; 2.2 µg/mL (≈ 8.52 µM) in assay [14]; 3.6 µg/mL (≈ 13.9 µM) in [17]. Further, the MIC in assay [3] and in assay [6] was 64 µg/mL (≈ 248 µM) each time. Besides, the EC50 in assay [7] stood at 24.8 µg/mL (≈ 96 µM).
For `COc1ccc(C(=O)c2cc(O)cc(OC)c2)cc1`, the GI50 was determined as 13.9 µg/mL (≈ 53.8 µM) in [2]; 15 µg/mL (≈ 58.1 µM) in assay [8]; 12.6 µg/mL (≈ 48.8 µM) in assay [9]; 10.3 µg/mL (≈ 39.9 µM) in [13]; 14.2 µg/mL (≈ 55 µM) in assay [14]; 16.2 µg/mL (≈ 62.7 µM) in assay [17]. Moreover, the MIC result in assay [4], in assay [5], in assay [10], in assay [11], in assay [12] and in assay [15] was “inactive” each time. The MIC result in assay [16] and in [18] was “inactive” throughout. Further, the EC50 in [7] was found to be 13.4 µg/mL (≈ 51.9 µM). Moreover, the MIC stood at 64 µg/mL (≈ 248 µM) in [19], 32 µg/mL (≈ 124 µM) in assay [20] and 64 µg/mL (≈ 248 µM) in [21].
Regarding `COc1cc(/C=C\c2ccc(O)cc2)cc(OC)c1`, the GI50 in assay [2] was 2.2 µg/mL (≈ 8.58 µM); in assay [8], 12.6 µg/mL (≈ 49.2 µM); in assay [9], 2.3 µg/mL (≈ 8.97 µM); in assay [13] it was 2.8 µg/mL (≈ 10.9 µM); in [14] it was 3 µg/mL (≈ 11.7 µM); in assay [17], 11.9 µg/mL (≈ 46.4 µM). Moreover, the MIC in assay [22] was 8 µg/mL (≈ 31.2 µM); in assay [24] it was 64 µg/mL (≈ 250 µM); in [6] it was 16 µg/mL (≈ 62.4 µM); in [25] it was 8 µg/mL (≈ 31.2 µM); in assay [26] it was 16 µg/mL (≈ 62.4 µM); in [27], 32 µg/mL (≈ 125 µM). The MIC in assay [28] came to 32 µg/mL (≈ 125 µM). Also, the IC50 in [23] worked out at 29 µM. Further, the EC50 in assay [7] turned out to be 2.95 µg/mL (≈ 11.5 µM).
As for `COc1cc(/C=C/c2ccc(O)cc2)cc(OC)c1` [PTEROSTILBENE], the EC50 in assay [7] amounted to 4.87 µg/mL (≈ 19 µM). Besides, the GI50 amounted to 4.3 µg/mL (≈ 16.8 µM) in assay [29]; 6.5 µg/mL (≈ 25.4 µM) in assay [8]; 2.7 µg/mL (≈ 10.5 µM) in assay [9]; 2.7 µg/mL (≈ 10.5 µM) in assay [13]; 2.3 µg/mL (≈ 8.97 µM) in assay [14]; 3.4 µg/mL (≈ 13.3 µM) in assay [17].
